Reference: ChEMBL document CHEMBL1126030, “Synthesis and antiviral activity of a series of HIV-1 protease inhibitors with functionality tethered to the P1 or P1' phenyl substituents: X-ray crystal structure assisted design” (J Med Chem, 1992)

How the values were obtained:
[1] = target: T1, Human immunodeficiency virus type 1 protease (Human immunodeficiency virus 1, UniProt Q72874); assay: (§1) In vitro enzyme inhibitory activity against HIV-1 protease.
[2] = test system: H9; assay: In vitro anti viral activity against HIV-1 in human H9 T-lymphoid cell culture by p-24-ELISA assay; assay type: functional
Method in brief: (§2)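 Read-out is the minimum cell culture inhibitory concentration (CIC), the lowest concentration that fully prevents spread of viral infection in the human cell culture. Spread is scored by fixed-cell immunofluorescence or by p24 ELISA.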

[3] = target: Human immunodeficiency virus type 1 protease (Human immunodeficiency virus 1) (UniProt Q72874); assay: Ratio of inhibitory activity on HIV-1 protease (IC50) to antiviral activity against HIV-1 in human H9 T-lymphoid cell-ELISA assay(CIC); assay type: functional, cell-based
Method in brief: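 Ratio of enzyme IC50 against HIV-1 protease to CIC. CIC is the minimum cell culture inhibitory concentration that prevents spread of HIV-1 infection in human H9 T-lymphoid cells, read out by p24 ELISA.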

[4] = test system: H9; assay: In vitro anti viral activity against HIV-1 in human H9 T-lymphoid cell culture by fixed cell immunofluorescence assay; assay type: functional; method in brief: as §2
[5] = test system: H9; assay: In vitro anti viral activity against HIV-1(IIIb) in H9 T-lymphoid cell culture by fixed cell immunofluorescence assay; assay type: functional, Homo sapiens; method in brief: as §2
[6] = test system: H9; assay: In vitro anti viral activity against HIV-1(IIIb) in H9 T-lymphoid cell culture by p-24 ELISA assay; assay type: functional, Homo sapiens; method in brief: as §2
[7] = test system: H9; assay: In vitro anti viral activity against SIV-mac251 in H9 T-lymphoid cell culture by fixed cell immunofluorescence assay; assay type: functional, Homo sapiens; method in brief: as §2
[8] = test system: H9; assay: In vitro anti viral activity against SIV(mne) in H9 T-lymphoid cell culture by fixed cell immunofluorescence assay; assay type: functional, Homo sapiens; method in brief: as §2
[9] = test system: MT4; assay: In vitro anti viral activity against HIV-1(RUTZ) in MT-4 T-lymphoid cell culture by fixed cell immunofluorescence assay; assay type: functional, Homo sapiens; method in brief: as §2
[10] = test system: MT4; assay: In vitro anti viral activity against HIV-1(WMJ-2) in MT-4 T-lymphoid cell culture by fixed cell immunofluorescence assay; assay type: functional, Homo sapiens; method in brief: as §2
[11] = test system: MT4; assay: In vitro anti viral activity against HIV-1(IIIb) MT-4 T-lymphoid cell culture by fixed cell immunofluorescence assay; assay type: functional, Homo sapiens; method in brief: as §2
[12] = test system: MT4; assay: In vitro anti viral activity against HIV-1(IIIb) MT-4 T-lymphoid cell culture by p-24-ELISA assay; assay type: functional, Homo sapiens; method in brief: as §2
[13] = test system: MT4; assay: In vitro anti viral activity against HIV-1(MN) in MT-4 T-lymphoid cell culture by fixed cell immunofluorescence assay; assay type: functional, Homo sapiens; method in brief: as §2
[14] = test system: MT4; assay: In vitro anti viral activity against HIV-1(RF) in MT-4 T-lymphoid cell culture by fixed cell immunofluorescence assay; assay type: functional, Homo sapiens; method in brief: as §2
[15] = target: T1, Human immunodeficiency virus type 1 protease; assay: as §1; assay type: functional
[16] = organism: Homo sapiens; assay: In vitro anti viral activity against HIV-1(IIIb) in peripheral blood lymphocytes by fixed cell immunofluorescence assay; assay type: functional; method in brief: as §2
[17] = organism: Homo sapiens; assay: In vitro anti viral activity against HIV-1(IIIb) in peripheral blood lymphocytes by p-24-ELISA assay; assay type: functional; method in brief: as §2
[18] = organism: Homo sapiens; assay: In vitro anti viral activity against HIV-1(SF162) in monocytes/macrophages by fixed cell immunofluorescence assay; assay type: functional; method in brief: as §2
[19] = test system: MT4; assay: In vitro anti viral activity against HIV-1(IIIB) in MT-4 T-lymphoid cell culture by p-24-ELISA assay; assay type: functional, Homo sapiens; method in brief: as §2

SMILES	IC50 [1]	CIC [2]	I/C [3]	CIC [4]	also measured
CC(C)(C)OC(=O)N[C@@H](Cc1ccccc1)[C@@H](O)C[C@@H](Cc1ccc(O)cc1)C(=O)N[C@H]1c2ccccc2C[C@H]1O	0.16 nM	50 nM	0.0032	25 nM	–
CC(C)(C)OC(=O)N[C@@H](Cc1ccccc1)[C@@H](O)CC(Cc1ccc(OCC(=O)O)cc1)C(=O)NC1c2ccccc2C[C@H]1O (some centres undefined)	0.04 nM	>400 nM	< 0.0001	–	–
CC(C)(C)OC(=O)N[C@@H](Cc1ccc(OCCN2CCOCC2)cc1)[C@@H](O)C[C@@H](Cc1ccc(OCCN2CCOCC2)cc1)C(=O)NC1c2ccccc2C[C@H]1O (some centres undefined)	1.9 nM	–	0.019	100 nM	–
CC(C)(C)OC(=O)N[C@@H](Cc1ccc(OCCN2CCOCC2)cc1)[C@@H](O)C[C@@H](Cc1ccccc1)C(=O)NC1c2ccccc2C[C@H]1O (some centres undefined)	0.55 nM	–	0.011	50 nM	–
CC(C)(C)OC(=O)N[C@@H](Cc1ccccc1)[C@@H](O)C[C@@H](Cc1ccc(OCCN2CCOCC2)cc1)C(=O)N[C@H]1c2ccccc2C[C@H]1O	–	50 nM	0.038	12 nM	CIC [5]: 12 nM; CIC [6]: 25 nM; CIC [7]: 800 nM; CIC [8]: 200 nM; CIC [9]: 12 nM; CIC [10]: 12 nM; CIC [11]: 25 nM; CIC [12]: 50 nM; CIC [13]: 25 nM; CIC [14]: 50 nM; IC50 [15]: 0.45 nM; CIC [16]: 0.78 nM; CIC [17]: 25 nM; CIC [18]: 50 nM
COCCN(CCOC)CCOc1ccc(C[C@H](C[C@H](O)[C@H](Cc2ccccc2)NC(=O)OC(C)(C)C)C(=O)NC2c3ccccc3C[C@H]2O)cc1 (some centres undefined)	0.9 nM	–	0.018	50 nM	–
CC(C)(C)OC(=O)N[C@@H](Cc1ccccc1)[C@@H](O)C[C@@H](Cc1ccc(OCC[N+]2([O-])CCOCC2)cc1)C(=O)NC1c2ccccc2C[C@H]1O (some centres undefined)	0.2 nM	100 nM	0.002	–	–
NC1N=CNc2c1ncn2[C@H]1CC[C@@H](CO)O1 (some centres undefined)	–	–	–	25000 nM	–
CC(C)(C)OC(=O)N[C@@H](Cc1ccccc1)[C@@H](O)C[C@@H](Cc1ccc(OCC(=O)N2CCOCC2)cc1)C(=O)NC1c2ccccc2C[C@H]1O (some centres undefined)	0.2 nM	50 nM	0.004	–	–
CN1CCN(CCOc2ccc(C[C@H](C[C@H](O)[C@H](Cc3ccccc3)NC(=O)OC(C)(C)C)C(=O)NC3c4ccccc4C[C@H]3O)cc2)CC1 (some centres undefined)	0.2 nM	100 nM	0.002	–	–
CC(C)(C)OC(=O)N[C@@H](Cc1ccccc1)[C@@H](O)C[C@@H](Cc1ccc(OCCCN2CCOCC2)cc1)C(=O)NC1c2ccccc2C[C@H]1O (some centres undefined)	2 nM	–	0.01	200 nM	–
CC(C)(C)OC(=O)N[C@@H](Cc1ccccc1)[C@@H](O)C[C@@H](Cc1ccccc1)C(=O)N[C@H]1c2ccccc2C[C@H]1O	0.35 nM	–	0.0009	400 nM	–
CC(C)(C)OC(=O)N[C@@H](Cc1ccc(O)cc1)[C@@H](O)C[C@@H](Cc1ccc(O)cc1)C(=O)NC1c2ccccc2C[C@H]1O (some centres undefined)	0.15 nM	–	0.0002	780 nM	–
CC(C)(C)OC(=O)N[C@@H](Cc1ccccc1)[C@@H](O)C[C@@H](Cc1ccc(OCCN2CCCCC2)cc1)C(=O)NC1c2ccccc2C[C@H]1O (some centres undefined)	1.6 nM	–	0.004	400 nM	–
CC(C)(C)OC(=O)N[C@@H](Cc1ccccc1)[C@@H](O)C[C@@H](Cc1ccc(OCCN2CCS(=O)(=O)CC2)cc1)C(=O)NC1c2ccccc2C[C@H]1O (some centres undefined)	0.08 nM	100 nM	0.0008	–	–
CC(C)(C)OC(=O)N[C@@H](Cc1ccccc1)[C@@H](O)C[C@@H](Cc1ccc(OCCO)cc1)C(=O)NC1c2ccccc2C[C@H]1O (some centres undefined)	0.09 nM	50 nM	0.0018	–	–
CC(C)(C)OC(=O)N[C@@H](Cc1ccc(O)cc1)[C@@H](O)C[C@@H](Cc1ccccc1)C(=O)NC1c2ccccc2C[C@H]1O (some centres undefined)	0.35 nM	25 nM	0.007	50 nM	–
CN(C)CCOc1ccc(C[C@H](C[C@H](O)[C@H](Cc2ccccc2)NC(=O)OC(C)(C)C)C(=O)NC2c3ccccc3C[C@H]2O)cc1 (some centres undefined)	1 nM	–	0.0025	400 nM	–
CC(C)(C)OC(=O)N[C@@H](Cc1ccccc1)[C@@H](O)C[C@@H](Cc1ccc(OCc2ccccc2)cc1)C(=O)NC1c2ccccc2C[C@H]1O (some centres undefined)	0.18 nM	50 nM	0.0036	–	–
CC(C)(C)OC(=O)N[C@@H](Cc1ccccc1)[C@@H](O)C[C@@H](Cc1ccc(OCCN2CCCC2)cc1)C(=O)NC1c2ccccc2C[C@H]1O (some centres undefined)	1.8 nM	–	–	–	–
CC(C)(C)OC(=O)N[C@@H](Cc1ccccc1)[C@@H](O)C[C@@H](Cc1ccc(OCCN2CCSCC2)cc1)C(=O)NC1c2ccccc2C[C@H]1O (some centres undefined)	0.47 nM	–	0.0094	50 nM	–
CC(C)(C)OC(=O)N[C@@H](Cc1ccccc1)[C@@H](O)C[C@@H](Cc1ccc(OCCN2CC[S+]([O-])CC2)cc1)C(=O)NC1c2ccccc2C[C@H]1O (some centres undefined)	0.07 nM	–	0.00035	200 nM	–
Cc1cn([C@H]2C[C@H](N=[N+]=[N-])[C@@H](CO)O2)c(=O)[nH]c1=O [ZIDOVUDINE]	–	–	–	–	CIC [19]: 25 nM
